The values that follow come from ChEMBL document CHEMBL1150307, “Design, synthesis and evaluation of novel sulfonyl pyrrolidine derivatives as matrix metalloproteinase inhibitors” (Bioorg Med Chem, 2008).

Assay [1] has as its target 72 kDa type IV collagenase (Homo sapiens, UniProt P08253). Briefly: Inhibition of MMP2. The procedure, abridged: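 Run in borate buffer (50 mM, pH 8.5) with succinylated gelatin as substrate. Enzyme and inhibitor were preincubated 30 min at 37 °C, then substrate was added for 60 min at 37 °C. Picrylsulfonic acid (0.03%) was added for 20 min at room temperature. Absorbance was read at 450 nm, and % inhibition was calculated against uninhibited and blank wells.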

For a further assay, the target named is Aminopeptidase N (Homo sapiens, UniProt P15144). Briefly: Inhibition of aminopeptidase N. The procedure, abridged: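 Enzyme and inhibitor were preincubated in sodium phosphate buffer (50 mM, pH 7.2) for 30 min at 37 °C. L-leucine p-nitroanilide was then added and incubated a further 60 min at 37 °C. Absorbance at 405 nm was used to calculate inhibition rates.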
Chain of Aminopeptidase N (P15144 whole entry): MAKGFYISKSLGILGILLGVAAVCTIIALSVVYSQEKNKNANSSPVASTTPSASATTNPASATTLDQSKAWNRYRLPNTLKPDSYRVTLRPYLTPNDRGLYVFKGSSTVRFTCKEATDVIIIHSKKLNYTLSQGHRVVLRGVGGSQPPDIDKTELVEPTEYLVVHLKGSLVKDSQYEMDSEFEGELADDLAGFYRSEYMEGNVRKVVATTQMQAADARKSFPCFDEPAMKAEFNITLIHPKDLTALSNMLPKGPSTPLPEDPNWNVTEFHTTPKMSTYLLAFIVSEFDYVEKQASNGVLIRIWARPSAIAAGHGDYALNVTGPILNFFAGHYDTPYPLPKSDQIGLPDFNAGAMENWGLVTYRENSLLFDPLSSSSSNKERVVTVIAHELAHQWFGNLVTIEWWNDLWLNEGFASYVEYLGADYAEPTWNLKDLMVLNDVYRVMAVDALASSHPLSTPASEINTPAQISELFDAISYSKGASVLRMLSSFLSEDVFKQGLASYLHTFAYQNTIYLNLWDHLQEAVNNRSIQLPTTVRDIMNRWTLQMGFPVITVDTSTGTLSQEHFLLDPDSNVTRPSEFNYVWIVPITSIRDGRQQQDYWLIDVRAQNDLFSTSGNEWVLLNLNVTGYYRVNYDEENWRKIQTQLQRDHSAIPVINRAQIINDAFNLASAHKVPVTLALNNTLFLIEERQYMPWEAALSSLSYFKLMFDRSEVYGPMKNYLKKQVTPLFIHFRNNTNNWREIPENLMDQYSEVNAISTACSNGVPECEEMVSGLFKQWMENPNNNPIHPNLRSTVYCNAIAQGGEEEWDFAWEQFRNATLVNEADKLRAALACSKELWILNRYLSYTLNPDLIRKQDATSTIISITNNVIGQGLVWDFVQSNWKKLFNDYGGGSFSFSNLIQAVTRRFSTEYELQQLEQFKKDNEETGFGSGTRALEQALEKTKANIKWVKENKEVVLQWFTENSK

Chain of 72 kDa type IV collagenase (P08253 whole entry): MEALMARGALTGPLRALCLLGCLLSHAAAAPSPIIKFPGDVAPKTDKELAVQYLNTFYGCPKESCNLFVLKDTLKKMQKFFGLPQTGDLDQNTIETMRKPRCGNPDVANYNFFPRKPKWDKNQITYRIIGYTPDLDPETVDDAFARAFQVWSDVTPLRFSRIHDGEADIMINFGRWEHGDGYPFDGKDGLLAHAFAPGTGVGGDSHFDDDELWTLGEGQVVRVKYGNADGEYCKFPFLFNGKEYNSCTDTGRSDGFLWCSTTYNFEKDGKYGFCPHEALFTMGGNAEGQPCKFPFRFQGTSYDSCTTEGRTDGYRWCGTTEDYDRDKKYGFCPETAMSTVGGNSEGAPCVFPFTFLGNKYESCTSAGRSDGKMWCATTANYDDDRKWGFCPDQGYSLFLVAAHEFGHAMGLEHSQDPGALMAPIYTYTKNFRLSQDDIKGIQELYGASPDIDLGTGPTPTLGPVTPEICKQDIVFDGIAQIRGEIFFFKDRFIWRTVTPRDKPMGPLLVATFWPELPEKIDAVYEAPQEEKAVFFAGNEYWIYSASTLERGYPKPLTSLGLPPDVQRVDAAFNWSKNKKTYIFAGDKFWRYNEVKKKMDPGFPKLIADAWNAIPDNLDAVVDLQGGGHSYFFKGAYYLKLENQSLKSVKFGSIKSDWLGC

Regarding `COc1ccc(/C=C/C(=O)N2C[C@@H](NC(=O)c3cccnc3)C[C@H]2C(=O)NO)cc1OC`, the IC50 was 0.009 µM in assay [1] and 142 µM against Aminopeptidase N.

As to `COC(=O)[C@@H]1CC2(CN1S(=O)(=O)c1ccc(C)cc1)OCCCO2`, the IC50 in assay [1] is 0.2 µM; on Aminopeptidase N, 174 µM.

`COC(=O)[C@@H]1CC2(CN1S(=O)(=O)c1ccc(C)cc1)OCCCCO2`: the IC50 in assay [1] came to 0.3 µM; on Aminopeptidase N, 124 µM.

With `COC(=O)[C@@H]1CC2(CN1S(=O)(=O)c1ccccc1)OCCO2`, the values for the IC50 (in assay [1]; against Aminopeptidase N) were 0.2 µM and 151 µM, respectively.

As for `O=C(NO)[C@@H]1CC2(CN1S(=O)(=O)c1ccccc1)OCCCCO2`, the figures for the IC50 (in assay [1]; against Aminopeptidase N) were 0.012 µM and 107 µM, respectively.

For `Cc1ccc(S(=O)(=O)N2CC3(C[C@H]2C(=O)NO)OCCCCO3)cc1`, the IC50 in assay [1] stood at 0.008 µM; against Aminopeptidase N, 73.2 µM.

For `O=C(NO)[C@@H]1CC2(CN1S(=O)(=O)c1ccccc1)OCCO2`, the IC50 in assay [1] was 0.008 µM; at Aminopeptidase N, 57.8 µM.

As for `O=C(NO)[C@@H]1CC2(CN1S(=O)(=O)c1ccccc1)OCCCO2`, the IC50 is 0.011 µM in assay [1] and 82.7 µM against Aminopeptidase N.

For the molecule `COC(=O)[C@@H]1CC(=O)CN1S(=O)(=O)c1ccc(C)cc1`, the IC50 stood at 0.4 µM in assay [1] and 54.9 µM on Aminopeptidase N.

With `COC(=O)[C@@H]1CC2(CN1S(=O)(=O)c1ccccc1)OCCCCO2`, the IC50 in assay [1] was found to be 1.5 µM; against Aminopeptidase N, 135 µM.

As to `COC(=O)[C@@H]1CC(=O)CN1S(C)(=O)=O`, the IC50 worked out at 9.5 µM in assay [1] and 92.6 µM at Aminopeptidase N.

For `COC(=O)[C@@H]1CC2(CN1S(=O)(=O)c1ccccc1)OCCCO2`, the figures for the IC50 (in assay [1]; on Aminopeptidase N) were 1.1 µM and 168 µM, respectively.

In the case of `COC(=O)[C@@H]1CC(=O)CN1S(=O)(=O)c1ccccc1`, the IC50 came to 2 µM in assay [1] and 75.8 µM against Aminopeptidase N.

Regarding `Cc1ccc(S(=O)(=O)N2CC3(C[C@H]2C(=O)NO)OCCO3)cc1`, the IC50 was determined as 0.003 µM in assay [1] and 48.5 µM against Aminopeptidase N.

For `COC(=O)[C@@H]1CC2(CN1S(=O)(=O)c1ccc(C)cc1)OCCO2`, the IC50 in assay [1] amounted to 0.1 µM; against Aminopeptidase N it was 156 µM.

Regarding `Cc1ccc(S(=O)(=O)N2CC3(C[C@H]2C(=O)NO)OCCCO3)cc1`, the IC50 in assay [1] came to 0.006 µM; against Aminopeptidase N, 61.8 µM.

`COC(=O)[C@@H]1C[C@@H](O)CN1S(C)(=O)=O` (relative stereo): the IC50 in assay [1] came out at 7.1 µM; at Aminopeptidase N, 41.6 µM.

With `COC(=O)[C@@H]1C[C@@H](O)CN1S(=O)(=O)c1ccccc1` (relative stereo), the figures for the IC50 (in assay [1]; on Aminopeptidase N) were 0.8 µM and 53.8 µM, respectively.

For the molecule `COC(=O)[C@@H]1C[C@@H](O)CN1S(=O)(=O)c1ccc(C)cc1` (relative stereo), the values for the concentration for half-maximal inhibition (IC50) (in assay [1]; at Aminopeptidase N) were 0.1 µM and 38.4 µM, respectively.

One may read the IC50 as the concentration that inhibits the measured activity by half.
